Assay results as given in ChEMBL document CHEMBL5046307 (ACS Med Chem Lett, 2022).

Legend:
[1] = Inhibition of human electron transport chain complex 1 in human NCI-H1299 cells assessed as reduction in cellular ATP level measured after 24 hrs by CellTiter-Glo assay; format: cell-based
Method in brief: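 ATP-dependent luciferase luminescence read in H1299 cells, first without (M1) and then after adding the complex II substrate succinate (M2), to separate complex I block from downstream respiratory-chain inhibition or uncoupling.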

[2] = Lipophilicity, logD of compound; settings: octanol/water
[3] = Metabolic stability in rat hepatocyte assessed as maximum bioavailability measured up to 90 mins by LC-MS/MS analysis; format: ADME; settings: for Fh at 1.5 h: rat hepatocytes, read-out: Fmax
[4] = Inhibition of mouse electron transport chain complex 1 assessed as reduction in cellular ATP measured after 24 hrs by celltiter-glo assay
[5] = Inhibition of rat electron transport chain complex 1 assessed as reduction in cellular ATP measured after 24 hrs by celltiter-glo assay
[6] = Inhibition of dog electron transport chain complex 1 assessed as reduction in cellular ATP measured after 24 hrs by celltiter-glo assay; settings: Canis lupus familiaris
[7] = Plasma protein binding in mouse assessed as fraction unbound incubated for 6 to 8 hrs by LC-MS/MS analysis; format: ADME, cell-free; settings: time 6-8 hrs
[8] = Volume of distribution at steady state in Wistar rat plasma at 0.4 mg/kg, iv by LC-MS/MS analysis; format: ADME, organism-based; settings: read-out: Vdss
[9] = Half life in Wistar rat plasma at 0.4 mg/kg, iv by LC-MS/MS analysis; format: ADME, organism-based
[10] = AUC in Wistar rat plasma at 0.8 mg/kg, po by LC-MS/MS analysis; format: ADME, organism-based; set-up: dose 0.8 mg/kg; settings: in vivo
[11] = Oral bioavailability in Wistar rat plasma at 0.8 mg/kg by LC-MS/MS analysis; format: ADME, organism-based
[12] = Clearance in male Wistar rat blood at 0.4 mg/kg, iv by LC-MS/MS analysis
[13] = Inhibition of human electron transport chain complex 1 in human HCT-116 cells assessed as reduction in cellular ATP measured after 24 hrs by CellTiter-Glo assay; format: cell-based; settings: HCT-116, 24 h
[14] = Inhibition of human electron transport chain complex 1 in rat C6 cells assessed as reduction in cellular ATP measured after 24 hrs by CellTiter-Glo assay; format: cell-based; settings: C6, 24 h
[15] = Inhibition of human electron transport chain complex 1 in mouse 4T1 cells assessed as reduction in cellular ATP measured after 24 hrs by CellTiter-Glo assay; format: cell-based; settings: 4T1, 24 h
[16] = Inhibition of human electron transport chain complex 1 in dog A-72 cells assessed as reduction in cellular ATP measured after 24 hrs by CellTiter-Glo assay; format: cell-based; settings: A-72, 24 h
[17] = Inhibition of human electron transport chain complex 1 in dog MDCK cells assessed as reduction in cellular ATP measured after 24 hrs by CellTiter-Glo assay; format: cell-based
[18] = Blood clearance in male Wistar rat at 0.3 to 5 mg/kg, iv and po by LC-MS/MS analysis; format: ADME, organism-based; settings: dose 0.3-5 mg/kg

logD [2] | SMILES | IC50 ([1]; Homo sapiens, NCI-H1299, 24 h) | other results
 | O=C(CN1CCC(c2nc(-c3cc4ccccc4o3)cs2)CC1)Nc1ccccc1 | 882 nM | 
2.4 | c1ccc2[nH]c(CN3CCC(c4nc(-c5cc6ncccc6o5)cs4)CC3)nc2c1 | 770 nM | 
3.4 | CCn1c(CN2CCC(c3nc(-c4cc5ccccc5o4)cs3)CC2)nc2ccccc21 | > 30000 nM | 
3.1 | c1ccc2[nH]c(CN3CCC(c4nc(-c5nc6ccccc6s5)cs4)CC3)nc2c1 | 710 nM | 
3.4 | c1ccc2oc(-c3csc(C4CCN(Cc5nc6ccccc6[nH]5)CC4)n3)cc2c1 | 200 nM | 
3.8 | CC(C)(c1nc2ccccc2[nH]1)N1CCC(c2nc(-c3cc4ccccc4o3)cs2)CC1 | 3000 nM | 
 | c1ccc2oc(-c3csc(C4CCN(Cc5nc6cnccc6[nH]5)CC4)n3)cc2c1 | 38 nM | Fh at 1.5 h [3]: 63%; IC50 [4]: 26 nM; IC50 [5]: 22 nM; IC50 [6]: 37 nM; Fu [7]: 0.59%; Vd [8]: 3.2 L/kg; half-life [9]: 186 min; AUC [10]: 1 kg·h/L; bioavailability [11]: 80%; clearance [12]: 20 mL/min/kg
 | O=C(CN1CCC(c2nc(-c3cc4ccccc4o3)cs2)CC1)Nc1cncs1 | 155 nM | 
4.3 | O=C(c1nc2ccccc2[nH]1)N1CCC(c2nc(-c3cc4ccccc4o3)cs2)CC1 | 3000 nM | 
2.9 | c1ccc2oc(-c3csc(C4CCN(Cc5cn6ccccc6n5)CC4)n3)cc2c1 | 340 nM | 
3.1 | c1ccc2oc(-c3csc(C4CCN(Cc5cn6ncccc6n5)CC4)n3)cc2c1 | 300 nM | 
5.7 | CC(C)(C(=O)Nc1cccc(F)c1)N1CCC(c2nc(-c3cc4ccccc4o3)cs2)CC1 | > 30000 nM | Fh at 1.5 h [3]: 55%
3.7 | CC(c1nc2ccccc2[nH]1)N1CCC(c2nc(-c3cc4ccccc4o3)cs2)CC1 (racemic) | 400 nM | 
3 | N#Cc1ccc2oc(-c3csc(C4CCN(Cc5nc6ccccc6[nH]5)CC4)n3)cc2c1 | 2000 nM | 
4.6 | c1ccc2oc(-c3csc(C4CCN(Cc5nc6ccccc6o5)CC4)n3)cc2c1 | 1720 nM | 
2.6 | c1coc(-c2csc(C3CCN(Cc4nc5ccccc5[nH]4)CC3)n2)c1 | > 30000 nM | 
5.1 | Cc1nsc(NC(=O)CN2CCC(c3nc(-c4cc5ccccc5o4)cs3)CC2)c1Cl | 25 nM | IC50 [13]: 3.9 nM; IC50 [14]: 1.7 nM; IC50 [15]: 13 nM; IC50 [16]: 27 nM; IC50 [17]: 49 nM; Fh at 1.5 h [3]: 18%; clearance [18]: 163 mL/min/kg
3.7 | Fc1cccc2[nH]c(CN3CCC(c4nc(-c5cc6ccccc6o5)cs4)CC3)nc12 | 325 nM | Fh at 1.5 h [3]: 57%; clearance [18]: 18.3 mL/min/kg
2.5 | c1ccc2oc(-c3csc(C4CCN(Cc5cn6cccnc6n5)CC4)n3)cc2c1 | 730 nM | 
2.7 | c1ccc2oc(-c3csc(C4CCN(Cc5cn6ccncc6n5)CC4)n3)cc2c1 | 390 nM | 
3.4 | N#Cc1ccc2nc(CN3CCC(c4nc(-c5cc6ccccc6o5)cs4)CC3)[nH]c2c1 | 860 nM | 

logD [2] | SMILES | IC50 ([1]; Homo sapiens, NCI-H1299, 24 h) | other results
5.6 | c1ccc2oc(-c3csc(C4CCN(Cc5nc6ccccc6s5)CC4)n3)cc2c1 | 1760 nM | 
 | O=C(CN1CCC(c2nc(-c3cc4ccccc4o3)cs2)CC1)Nc1cccc(F)c1 | 420 nM | 
3 | CN(C(=O)CN1CCC(c2nc(-c3cc4ccccc4o3)cs2)CC1)c1ccncc1 | 96 nM | Fh at 1.5 h [3]: 10%
 | CCc1nccc(N2CCC(N3CCC(c4nc(-c5cc6ccccc6o5)cs4)CC3)C2=O)c1Cl (single isomer, unassigned; form 2) |  | IC50 ([1]; nci-h1299): 950 nM; Fmax ([3]; hepatocytes, 1.5 h): 43%
2.5 | Cn1c(-c2csc(C3CCN(Cc4nc5ccccc5[nH]4)CC3)n2)nc2ccccc21 | 20000 nM | 
5.6 | Cc1nsc(NC(=O)C(C)N2CCC(c3nc(-c4cc5ccccc5o4)cs3)CC2)c1Cl (racemic) | 77 nM | Fh at 1.5 h [3]: 61%; clearance [18]: 118 mL/min/kg
4.3 | Cn1c(CN2CCC(c3nc(-c4cc5ccccc5o4)cs3)CC2)nc2ccccc21 | 700 nM | 
3.1 | Fc1cnc2nc(CN3CCC(c4nc(-c5cc6ccccc6o5)cs4)CC3)[nH]c2c1 | 300 nM | 
2.6 | c1ccc2oc(-c3csc(C4CCN(Cc5ncc[nH]5)CC4)n3)cc2c1 | 4000 nM | 
 | O=C(CN1CCC(c2nc(-c3cc4ccccc4o3)cs2)CC1)Nc1cccc(C(F)(F)F)c1 | 3280 nM | 
3 | Cc1ccc2[nH]c(CN3CCC(c4nc(-c5cc6ccccc6o5)cs4)CC3)nc2n1 | 300 nM | 
 | CCc1nccc(NC(=O)CN2CCC(c3nc(-c4cc5ccccc5o4)cs3)CC2)c1Cl | 102 nM | 
3 | Cc1ccnc2nc(CN3CCC(c4nc(-c5cc6ccccc6o5)cs4)CC3)[nH]c12 | 300 nM | 
3.3 | c1ccc2oc(-c3csc(C4CCN(c5nnc(-c6ccncc6)o5)CC4)n3)cc2c1 | 13400 nM | Fh at 1.5 h [3]: 44%
3.5 | Fc1ccc2cc(-c3csc(C4CCN(Cc5nc6ccccc6[nH]5)CC4)n3)oc2c1 | 500 nM | 
3.7 | c1ccc(-c2c[nH]c(CN3CCC(c4nc(-c5cc6ccccc6o5)cs4)CC3)n2)cc1 | 860 nM | 
2.6 | c1ccc2oc(-c3csc(C4CCN(Cc5nc6ncncc6[nH]5)CC4)n3)cc2c1 | 80 nM | 
 | O=C(CN1CCC(c2nc(-c3cc4ccccc4o3)cs2)CC1)Nc1ccccc1F | 3240 nM | 
 | O=C(CN1CCC(c2nc(-c3cc4ccccc4o3)cs2)CC1)Nc1ccncc1 | 70 nM | 
4.2 | CCc1nccc(N2CCC(N3CCC(c4nc(-c5cc6ccccc6o5)cs4)CC3)C2=O)c1Cl (single isomer, unassigned; form 1) |  | IC50 ([1]; nci-h1299): 14 nM; Fh at 1.5 h [3]: 40%; clearance [18]: 45 mL/min/kg
3 | c1ccc(-c2csc(C3CCN(Cc4nc5ccccc5[nH]4)CC3)n2)cc1 | 10000 nM | 
